Screening data (PubChem)
MrgX1 allo act: human MrgX1 positive allosteric modulation, primary screen. Q96LB2. MrgX1-HEK293, Fluo-4 calcium flux, FDSS; active compounds read high. B-score at 10 µM. hit rate 0.63% among 310,000. AID 588675;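 active = plate-corrected calcium response at least 3 library SD above typical, normal starting fluorescence, not activating the receptor alone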;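 also: compound read alongside a low EC10 to EC30 dose of BAM8-22 agonist; peak minus trough fluorescence over baseline measured at the second addition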
Target sequence (Q96LB2 whole entry, looked up): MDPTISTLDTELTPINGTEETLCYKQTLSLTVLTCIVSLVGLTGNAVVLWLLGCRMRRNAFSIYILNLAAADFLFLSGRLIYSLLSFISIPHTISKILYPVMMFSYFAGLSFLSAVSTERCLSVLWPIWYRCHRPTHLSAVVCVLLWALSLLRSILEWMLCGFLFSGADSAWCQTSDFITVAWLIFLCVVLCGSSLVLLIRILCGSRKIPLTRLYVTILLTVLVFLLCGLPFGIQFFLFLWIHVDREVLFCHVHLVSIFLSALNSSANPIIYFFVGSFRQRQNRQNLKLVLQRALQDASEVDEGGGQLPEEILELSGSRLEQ
MrgX1 antagonist: human MrgX1 receptor antagonism, primary screen; MRGX1-HEK293 calcium flux, Fluo-4, BAM8-22 antagonism; active compounds read low; B-score at 10 µM; Q96LB2; AID 588676; hit rate 1.3% among 310,000;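 active = calcium-response B-score plate-corrected more than 3 library SD below zero, starting fluorescence within 5 deviations, no agonist response on first addition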;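 also: peak minus trough fluorescence over baseline after final BAM8-22 challenge near maximal dose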
RGS4 inh: human RGS4 inhibition; AID 463165; P49798; HEK293 M3R/RGS4 inducible, Fluo-4 calcium flux; active compounds read high; triggered by carbachol at its EC20; hit rate 0.45% among 310,000; B-score at 10 µM;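 active = B-score, a plate-corrected calcium signal, over three deviations above library mean, with baseline fluorescence within five deviations of library mean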;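 also: RGS4 expression induced by doxycycline in cells with stable M3 receptor; B-score is computed from the integrated fluorescence ratio over baseline after carbachol; higher B-score means a larger calcium signal and so more RGS4 inhibition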
Target sequence (P49798 whole entry, looked up): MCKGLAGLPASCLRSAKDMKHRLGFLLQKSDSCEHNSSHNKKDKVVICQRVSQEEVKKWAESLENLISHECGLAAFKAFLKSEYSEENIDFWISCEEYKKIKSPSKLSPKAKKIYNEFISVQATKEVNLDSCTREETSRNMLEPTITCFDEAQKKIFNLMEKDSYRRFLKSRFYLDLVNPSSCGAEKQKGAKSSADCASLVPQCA
MrgX1 agonist: activates human MrgX1 receptor signaling. Q96LB2. MrgX1-HEK293 cells, Fluo-4 calcium fluorescence, agonist mode; active compounds read high. B-score at 10 µM. hit rate 0.44% among 310,000;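 active = calcium response B-score plate-corrected fluorescence ratio at least 3 library SD, with starting fluorescence B-score inside 5 SD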
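Material – MrgX1-expressing HEK293 cells · Input – 15,000 cells seeded per well · Dosing – compound as first of three additions · Times – overnight seeding, then 1 h dark dye loading · Measured by – kinetic Fluo-4 NW fluorescence of intracellular calcium · Read-out – B-scored fluorescence response ratio · Benchmarks – positive and negative control wells on each plate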
Lipid droplet: hepatic lipid droplet formation modulation; AML12 mouse hepatocytes, oleate lipid droplets, BODIPY imaging; hit rate 0.4% among 240,000; inhibition, % at 6.5 µM;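 active = lipid droplet intensity inhibited by at least 50%, with more than 500 cells counted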
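Material – AML12 mouse liver cells · Also added – oleate loading, 100 µM · Compound dosing – 6.5 µM single-point dosing · Times – overnight treatment with compound plus oleate · Measured by – fluorescence imaging, 20x objective, two fields per well · Read-out – percent inhibition of filter-corrected integrated lipid droplet intensity per well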
RGS4 pot: RGS4 potentiation or activation; HEK293 M3R/inducible RGS4, carbachol calcium flux Fluo4; active compounds read low; B-score at 10 µM; hit rate 0.92% among 310,000; AID 463111;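 active = B-score of the integrated calcium signal more than 4 SD below the library mean, with starting fluorescence not abnormally high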;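 also: negative B-score means reduced calcium response which marks RGS4 activation or potentiation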
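Material: Inducible-RGS4 HEK293 cells carrying M3 receptor; also added: carbachol at ECmax as muscarinic agonist stimulus; incubation: compound preincubation 20 min at room temperature before agonist; signal: Fluo4-AM (2 µM) calcium-flux fluorescence, kinetic read; measure: integrated calcium ratio converted to B score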
* hit, by the source's call; i = inactive; / = no result given. Rows were chosen to be rich in hits. Some 3.8% of all compounds tested hit in one or more screens of this group.

SMILES | MrgX1 allo act | MrgX1 antagonist | RGS4 inh | MrgX1 agonist | Lipid droplet | RGS4 pot
FCCCOc1ccc(/C=N/OCc2ccc(Cl)cc2Cl)cc1 | i | -5.5* | i | i | / | i
Cc1ccc(C(C)C)c(OCCNCCc2ccccc2)c1 | i | i | i | i | -2 | i
O=C(NC1CC2CCCC(C1)N2C(=S)Nc1ccc(Cl)cc1)C1CC1 (configuration not stated) | i | i | i | i | 2 | -7*
Cc1nn(CCOc2ccccc2)c(=O)n1-c1ccc(Cl)cc1 | 11* | i | i | i | 9 | i
COc1ccc(CC2=CC(=O)c3ccccc3C2=O)cc1 | i | i | 6.2* | i | -1 | i
C=C(C)n1c(=O)[nH]c2ccccc21 | i | i | i | i | / | i
NC(=O)c1cc(S(=O)(=O)N2CCc3ccccc3C2)cs1 | i | i | i | i | 11 | i
O=C1ON=C(c2ccc(Cl)cc2)/C1=C/c1ccc(O)cc1 | i | i | i | 34* | 2 | i
Cc1cc(C(=O)NNc2ccccc2F)no1 | i | i | i | i | -5 | -7.7*
C=CCOc1cccc(C(=O)/C=C2/C(=O)Nc3ccccc32)c1 | i | i | 5.8* | i | 2 | i
CC(=O)c1c[nH]c(C(=O)NC2CCCCCC2)c1 | i | i | i | i | 8 | i
CCN=C1SC(C(=O)Nc2ccc(Cl)c(Cl)c2)CC(=O)N1CC (configuration not stated) | i | i | i | i | 7 | i
Cc1c2ccccc2nc2c(F)c(N(C)C)c(F)c(F)c12 | i | -8.1* | i | i | -20 | i
COc1ccc(N2C(=O)[C@H]3[C@@H](C2=O)C2c4ccccc4C=NN2[C@H]3C(=O)C(C)(C)C)cc1 (some centres not stated) | i | i | i | i | 18 | i
Cc1ccccc1S(=O)(=O)Cc1ccc(C(=O)N2CCN(c3cccc(C)c3C)CC2)o1 | i | i | i | i | -4 | -7.2*
COC(=O)CC/C(O)=C1\C(=O)CC(C)(C)CC1=NCCc1nc2ccccc2[nH]1 | i | i | i | i | 2 | i
COc1ccc([C@@H]2[C@@H]3C(=O)N(C(C)(C)C)C(=O)[C@@H]3[C@]3(Cc4ccc(Cl)cc4)C(=O)N(c4cccc(F)c4)C(=O)N23)cc1 | i | i | / | i | / | /
CCOc1ccc(C2C(C(=O)c3cccs3)=C(O)C(=O)N2CCN2CCOCC2)cc1 (configuration not stated) | i | i | i | i | 7 | i
CCN(C(=O)c1ccco1)C1C2CC3CC(C2)CC1C3 (configuration not stated) | i | i | i | i | 17 | i
C=CCn1c(COc2cc(C)ccc2C(C)C)nnc1SCC(=O)c1c(N)n(C)c(=O)n(C)c1=O | i | -4.7* | i | i | 2 | i
CCC(=O)NC(c1cccc([N+](=O)[O-])c1)c1c(OC(C)=O)ccc2ccccc12 (configuration not stated) | i | i | i | i | 22 | i
O=C(c1cccc(NC2=NC3CS(=O)(=O)CC3S2)c1)N1CCN(c2cccc(Cl)c2)CC1 (configuration not stated) | i | i | i | i | -1 | i
Cc1ccc(C)c(OCC(=O)Nc2nc3ccc([N+](=O)[O-])cc3s2)c1 | i | -7.2* | i | i | -9 | i
Cc1ccc(C(=O)N(c2ccccc2)C2CC(C)N(C(=O)c3ccco3)c3ccccc32)cc1 (configuration not stated) | 17* | i | i | i | -1 | i
CCN(CC)CCCn1c(=S)[nH]c2cc(OC)c(OC)cc2c1=O | i | i | i | i | 3 | i
SMILES | MrgX1 allo act | MrgX1 antagonist | RGS4 inh | MrgX1 agonist | Lipid droplet | RGS4 pot
COc1ccc(OCc2nnc(SCC(=O)N3C(C)CCCC3C)o2)cc1 (configuration not stated) | i | i | i | i | -49 | i
O=C(NCCc1ccccc1F)N[C@@H](Cc1ccccc1)C(=O)O | i | i | i | i | / | i
CCOC(=O)CSc1nc(-c2ccccc2)nc2c1oc1ccccc12 | i | i | i | i | / | -7.3*
CC(C)N1CCc2c(sc(NC(=O)CCS(=O)(=O)c3ccccc3)c2C#N)C1 | i | i | i | i | -25 | i
O=S(=O)(CCSc1nc2ccccc2s1)c1nc2ccccc2s1 | i | i | i | i | -22 | -7.4*
CC1(c2nnc(-c3ccc(Cl)cc3)o2)CC(c2c(Cl)cccc2Cl)=NO1 (configuration not stated) | i | i | i | i | 3 | -9.2*
COCCN1CCN(C(=O)c2ccc3nc(Cc4ccc(OC)c(OC)c4)oc3c2)CC1 | i | -5.9* | i | i | -2 | i
CC(Cc1c[nH]c2ccccc12)C(=O)NCc1ccco1 (configuration not stated) | i | i | i | i | / | i
Cc1cc(C)nc(/N=C(\N)Nc2cccc([N+](=O)[O-])c2)n1 | i | i | i | 41* | 7 | i
CN(C)CC#CCC(O)(c1ccccc1)C1CCCCC1 (configuration not stated) | i | i | i | i | 20 | i
CCCNC(=O)c1ccc2c(c1)nc(C)n2-c1cccc(Cl)c1 | i | i | i | i | 36 | -7.5*
OC(CNC1CCCCC1)COCCOc1ccc(Br)cc1 (configuration not stated) | i | -9.2* | i | i | -7 | i
CC1(C)Cc2c(sc3c2c(=N)n(Cc2ccco2)c(=O)n3Cc2ccc(F)cc2)CO1 | i | -4.6* | / | i | / | /
CCN1CCN(CCNC(=O)c2ccc(/C=C3/Sc4ccccc4N(Cc4cccc(Cl)c4)C3=O)cc2)CC1 | i | i | i | i | -7 | -9.9*
COc1ccc(C(=O)Nc2ccc3ccccc3n2)cc1OC | i | i | i | i | 0 | i
Nc1sc(-c2ccccc2)n[n+]1Cc1cccc2cccnc12 | i | -4.7* | i | i | 9 | -7.1*
Cc1ccc(SCC(=O)NC(=O)NCCC(C)C)c(C)c1 | i | i | i | i | -3 | i
O=C(c1cc(-c2ccncc2)nc2ccccc12)N1CCN(c2ccccc2O)CC1 | i | i | i | i | -11 | i
COc1ccc(OCCn2cc(/C=N/NC(=O)c3ccncc3)c3ccccc32)cc1 | 7.2* | i | i | i | -9 | i
